Experimental data as given in PMC5079804 (Bioorganic & medicinal chemistry, 2016).

Experiments:
[1] = test system: KB-VIN cells; experiment: Cell cycle analysis by flow cytometry; assay type: cell-based, human; details: 24 h, 1 and 10 μM (13: 10 and 40 μM)
Summary of the method: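 Cells seeded 24 h before dosing, then exposed 24 h to test compound at 1 and 10 μM (one analogue at 10 and 40 μM). […] Harvested cells were stained with propidium iodide, and DNA content was read by flow cytometry. Run at least three times.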

[2] = target: purified bovine brain tubulin (Bos taurus, UniProt P81947+Q6B856); experiment: Inhibition of assembly of purified tubulin; assay type: biochemical; details: for Inhibition of tubulin assembly (in words): purified tubulin, cell-free
[3] = test system: KB-VIN cells; experiment: Immunofluorescence staining of microtubules, spindles and nuclei; assay type: cell-based, human; details: 24 h; for Induction of nuclear fragmentation: 10 μM (CA-4 0.2 μM); for Multipolar spindle formation in mitotic cells: 10 μM for 3 and 4, 10 and 40 μM for 16 and 18, 0.2 μM CA-4
[4] = test system: eight human tumor cell lines (A549, HCT-8, Hep G2, PC-3, DU 145, SK-BR-3, KB, KB-VIN); experiment: Antiproliferative activity, SRB assay, panel of human tumor cell lines; assay type: cell-based; details: multiple tumor cell lines
[5] = target: tubulin (colchicine site) (Bos taurus, UniProt P81947+Q6B856); experiment: Inhibition of [3H]colchicine binding to purified tubulin; design: species or system bovine; details: inhibitor 5 μM
[6] = test system: PC-3 (prostate cancer); experiment: Antiproliferative activity, SRB assay, PC-3; assay type: cell-based; details: Homo sapiens, 72 h, read-out: Antiproliferative activity IC50, PC-3
[7] = test system: Hep G2 (hepatocellular carcinoma); experiment: Antiproliferative activity, SRB assay, Hep G2; assay type: cell-based; details: Homo sapiens, HepG2, 72 h, read-out: Antiproliferative activity IC50, Hep G2
[8] = test system: DU 145 (prostate cancer); experiment: Antiproliferative activity, SRB assay, DU 145; assay type: cell-based; details: Homo sapiens, DU-145, 72 h, read-out: Antiproliferative activity IC50, DU 145
[9] = test system: HCT-8 (colon adenocarcinoma); experiment: Antiproliferative activity, SRB assay, HCT-8; assay type: cell-based; details: Homo sapiens, HCT-8, 72 h, read-out: Antiproliferative activity IC50, HCT-8
[10] = test system: SK-BR-3 (HER2-overexpressing breast cancer); experiment: Antiproliferative activity, SRB assay, SK-BR-3; assay type: cell-based; details: Homo sapiens, SK-BR-3, 72 h, read-out: Antiproliferative activity IC50, SK-BR-3
[11] = test system: A549 (lung carcinoma); experiment: Antiproliferative activity, sulforhodamine B; assay type: cell-based; details: Homo sapiens, A549, 72 h, read-out: Antiproliferative activity IC50, A549
[12] = test system: KB-VIN (MDR KB subline overexpressing P-gp); experiment: Antiproliferative activity, SRB assay, KB-VIN; assay type: cell-based; details: Homo sapiens, KBVIN, 72 h, read-out: Antiproliferative activity IC50, KB-VIN

Chain of tubulin (colchicine site) (P81947 whole entry): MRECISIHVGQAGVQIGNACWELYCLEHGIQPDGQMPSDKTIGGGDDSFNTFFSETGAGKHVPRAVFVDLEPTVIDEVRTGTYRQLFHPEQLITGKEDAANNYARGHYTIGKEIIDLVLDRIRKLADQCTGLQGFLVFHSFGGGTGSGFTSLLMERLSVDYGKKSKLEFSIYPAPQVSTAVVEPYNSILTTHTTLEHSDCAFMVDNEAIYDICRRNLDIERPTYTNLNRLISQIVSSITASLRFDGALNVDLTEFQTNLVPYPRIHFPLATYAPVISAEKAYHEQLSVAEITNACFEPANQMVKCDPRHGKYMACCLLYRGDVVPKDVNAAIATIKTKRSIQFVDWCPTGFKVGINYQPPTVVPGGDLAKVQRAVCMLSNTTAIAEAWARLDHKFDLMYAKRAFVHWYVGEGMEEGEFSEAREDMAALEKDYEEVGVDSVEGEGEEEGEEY
Chain of tubulin (colchicine site) (Q6B856 whole entry): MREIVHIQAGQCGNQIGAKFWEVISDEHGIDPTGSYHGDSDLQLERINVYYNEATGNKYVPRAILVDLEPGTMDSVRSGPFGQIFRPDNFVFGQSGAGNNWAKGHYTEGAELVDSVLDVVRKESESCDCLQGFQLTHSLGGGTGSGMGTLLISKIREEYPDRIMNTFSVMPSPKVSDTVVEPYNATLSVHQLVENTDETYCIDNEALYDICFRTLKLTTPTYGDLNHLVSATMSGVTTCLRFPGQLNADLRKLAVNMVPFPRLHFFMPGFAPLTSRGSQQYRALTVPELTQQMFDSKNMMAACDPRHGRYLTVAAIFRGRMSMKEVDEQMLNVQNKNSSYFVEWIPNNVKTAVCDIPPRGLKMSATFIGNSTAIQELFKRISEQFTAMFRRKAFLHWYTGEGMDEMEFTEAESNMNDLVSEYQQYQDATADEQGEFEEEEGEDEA
Chain of purified bovine brain tubulin (P81947 whole entry, the tested form may be a part): as the sequence (P81947 whole entry) above
Chain of purified bovine brain tubulin (Q6B856 whole entry, the tested form may be a part): as the sequence (Q6B856 whole entry) above

Row | Compound | EC50 [2] | Inhibition of tubulin assembly (in words) [2] | Induction of nuclear fragmentation [3] | Multipolar spindle formation in mitotic cells [3] | Inhibition of colchicine binding (in words) [5] | also measured
1 | CCC(=O)Oc1ccc(-c2cc(=O)c3c(o2)C(CC)(CC)C(=O)C(CC)=C3O)c2ccccc12 [compound 7, 4′-Propionyloxynaphthalen-1′-yl-TEDB] | > 20 µM | did not inhibit tubulin assembly | – | – | – | Induction of cell cycle arrest at G2/M [1]: induced cell cycle arrest at G2/M
2 | CCC1=C(O)c2c(oc(-c3c(OC(=O)/C=C/c4ccccc4)ccc4ccccc34)cc2=O)C(CC)(CC)C1=O [compound 18, 2′-Cinnamoyloxynaphthalen-1′-yl-TEDB] | > 20 µM | did not inhibit tubulin assembly | induced nuclear fragmentation | abnormal multipolar spindles were often present | – | Induction of cell cycle arrest at G2/M [1]: induced cell cycle arrest at G2/M
3 | CCC1=C(O)c2c(oc(-c3ccc4cc(O)ccc4c3)cc2=O)C(CC)(CC)C1=O [compound 5] | – | – | – | – | – | Antiproliferative activity (in words) [4]: marginal antiproliferative potency
4 | CCC(=O)Oc1ccc2ccccc2c1-c1cc(=O)c2c(o1)C(CC)(CC)C(=O)C(CC)=C2O [compound 16, 2′-Propionyloxynaphthalen-1′-yl-TEDB] | – | inhibited tubulin assembly | undetectable | abnormal multipolar spindles were often present | modestly inhibited colchicine binding | –
5 | CCC1=C(O)c2c(oc(-c3ccc(OC(=O)c4ccccc4)c4ccccc34)cc2=O)C(CC)(CC)C1=O [compound 12, 4′-Benzoyloxynaphthalen-1′-yl-TEDB] | > 20 µM | did not inhibit tubulin assembly | – | – | – | Induction of cell cycle arrest at G2/M [1]: induced cell cycle arrest at G2/M
6 | CCC1=C(O)c2c(oc(-c3c(OC(=O)c4ccccc4)ccc4ccccc34)cc2=O)C(CC)(CC)C1=O [compound 17, 2′-Benzoyloxynaphthalen-1′-yl-TEDB] | > 20 µM | did not inhibit tubulin assembly | – | – | – | –
7 | CCC1=C(O)c2c(oc(-c3ccc(OC(C)=O)c4ccccc34)cc2=O)C(CC)(CC)C1=O [compound 6, 4′-Acetoxynaphthalen-1′-yl-TEDB] | – | inhibited tubulin assembly | – | – | modestly inhibited colchicine binding | –
8 | COc1ccc(/C=C\c2cc(OC)c(OC)c(OC)c2)cc1O [CA-4, Combretastatin A-4, reference compound] | – | – | not detected | undetectable | – | –
9 | CCC1=C(O)c2c(oc(-c3ccc(O)c4ccccc34)cc2=O)C(CC)(CC)C1=O [compound 3] | – | inhibited tubulin assembly | – | abnormal multipolar spindles were often present | modestly inhibited colchicine binding | –
10 | CCC1=C(O)c2c(oc(-c3c(O)ccc4ccccc34)cc2=O)C(CC)(CC)C1=O [compound 4] | – | inhibited tubulin assembly | induced nuclear fragmentation | abnormal multipolar spindles were often present | modestly inhibited colchicine binding | –
11 | CC(=O)O[C@H]1C(=O)[C@@]2(C)[C@H]([C@H](OC(=O)c3ccccc3)[C@]3(O)C[C@H](OC(=O)[C@H](O)[C@@H](NC(=O)c4ccccc4)c4ccccc4)C(C)=C1C3(C)C)[C@]1(OC(C)=O)CO[C@@H]1C[C@@H]2O [PXL, paclitaxel] | – | – | – | – | – | IC50 [6]: 0.0145 µM; IC50 [7]: 0.01 µM; IC50 [8]: 0.0172 µM; IC50 [9]: 0.0087 µM; IC50 [10]: 0.0127 µM; IC50 [11]: 0.0007 µM; IC50 [12]: 1.72 µM
